An excerpt weighted towards active compounds, which were near 3.5% of everything screened.
MrgX1 agonist – agonists of human MrgX1 receptor, primary screen, HEK293 cells, Fluo-4 calcium flux; Mas-related G-protein coupled receptor member X1 (Homo sapiens), Q96LB2; Fluo-4 calcium fluorescence, agonist mode; active compounds read high; B-score at 10 µM; actives 0.44% (n = 310,000);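 active means calcium response B-score plate-corrected fluorescence ratio at least 3 library SD, with starting fluorescence B-score inside 5 SD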
Target sequence (Q96LB2 whole entry, looked up): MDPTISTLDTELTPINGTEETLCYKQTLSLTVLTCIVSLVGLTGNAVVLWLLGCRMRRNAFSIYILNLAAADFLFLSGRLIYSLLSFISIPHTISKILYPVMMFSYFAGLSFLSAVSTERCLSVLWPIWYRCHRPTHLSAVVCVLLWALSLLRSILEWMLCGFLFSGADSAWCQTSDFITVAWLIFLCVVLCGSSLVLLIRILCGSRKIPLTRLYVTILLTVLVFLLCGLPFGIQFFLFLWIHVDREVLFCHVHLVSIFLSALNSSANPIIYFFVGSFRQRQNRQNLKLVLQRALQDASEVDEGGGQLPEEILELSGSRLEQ
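Material – MrgX1-expressing HEK293 cells · Input – 15,000 cells seeded per well · Dosing – compound as first of three additions · Times – overnight seeding, then 1 h dark dye loading · Measured by – kinetic Fluo-4 NW fluorescence of intracellular calcium · Read-out – B-scored fluorescence response ratio · Benchmarks – positive and negative control wells on each plate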
RGS4 block – RGS4 inhibitors, primary screen, cell-based, HEK293 M3R inducible RGS4, calcium flux | Fluo-4 calcium flux; active compounds read high; triggered by carbachol at its EC20 | B-score at 10 µM | actives 0.45% (n = 310,000) | AID 463165, 2010;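 active means B-score, a plate-corrected calcium signal, over three deviations above library mean, with baseline fluorescence within five deviations of library mean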;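 further: RGS4 expression induced by doxycycline in cells with stable M3 receptor; B-score is computed from the integrated fluorescence ratio over baseline after carbachol; higher B-score means a larger calcium signal and so more RGS4 inhibition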
Target sequence (P49798 whole entry, looked up): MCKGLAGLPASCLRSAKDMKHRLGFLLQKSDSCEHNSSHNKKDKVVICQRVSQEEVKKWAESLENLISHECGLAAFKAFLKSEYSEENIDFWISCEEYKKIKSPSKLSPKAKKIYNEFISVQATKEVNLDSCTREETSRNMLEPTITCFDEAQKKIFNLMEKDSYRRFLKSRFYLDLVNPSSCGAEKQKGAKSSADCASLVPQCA
MrgX1 allo act – positive allosteric modulators of MrgX1, primary screen, HEK293 cells, Fluo-4 calcium flux; Mas-related G-protein coupled receptor member X1 (Homo sapiens), Q96LB2; FDSS; active compounds read high; B-score at 10 µM; actives 0.63% (n = 310,000); AID 588675, 2011;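 active means plate-corrected calcium response at least 3 library SD above typical, normal starting fluorescence, not activating the receptor alone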;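 further: compound read alongside a low EC10 to EC30 dose of BAM8-22 agonist; peak minus trough fluorescence over baseline measured at the second addition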
RGS4 act – RGS4 potentiators or activators, primary screen, cell-based, HEK293 M3R inducible RGS4, calcium flux; actives 0.92% (n = 310,000); carbachol calcium flux Fluo4; active compounds read low; B-score at 10 µM; AID 463111, 2010;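 active means B-score of the integrated calcium signal more than 4 SD below the library mean, with starting fluorescence not abnormally high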;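 further: negative B-score means reduced calcium response which marks RGS4 activation or potentiation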
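Reagent: ECmax carbachol challenge; Test system: M3R-expressing HEK293 line, RGS4 induced by doxycycline; Schedule: overnight RGS4 induction, 30 min dye load 37 °C, 20 min compound RT; Detection: calcium dye Fluo4 fluorescence; Read-out: Agonist-evoked peak-minus-minimum fluorescence over baseline, integrated ratio, B score.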
MrgX1 antagonist – antagonists of human MrgX1 receptor, primary screen, HEK293 cells, Fluo-4 calcium flux. BAM8-22 antagonism; active compounds read low. B-score at 10 µM. actives 1.3% (n = 310,000). AID 588676, 2011;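 active means calcium-response B-score plate-corrected more than 3 library SD below zero, starting fluorescence within 5 deviations, no agonist response on first addition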;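 further: peak minus trough fluorescence over baseline after final BAM8-22 challenge near maximal dose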
Of the large screens only hits and unclear results are named; the others gave an inactive call.

O=C(/C=C/c1ccccc1)c1ccc2c(c1)OCCCCO2	MrgX1 allo act 16
Cc1ccc(C(=O)NC(C)c2nnc(SCC(=O)NC3CCCC3)n2C)cc1 (stereo not drawn)	none
CCc1cc2ccc(C)c(C)c2nc1SCC(=O)NNC(=O)c1ccco1	none
COc1cc2ccccc2cc1C(=O)Nc1sc2c(c1C(N)=O)CCN(C(C)C)C2	RGS4 act -7.49
CN(C(=O)COc1ncnc2sccc12)c1ccccc1	none
Cc1cccc(C(=O)Oc2ccc(/C=N/NC(=O)c3cc(O)cc(O)c3)cc2)c1	RGS4 act -10.2
COc1cc(C(=O)N/N=C/c2ccc(OC(=O)c3cccc(C)c3)c(OC)c2)ccc1O	RGS4 act -7.06
Cc1sc(N)nc1-c1ccc(Oc2ccccc2)cc1	none
Cc1ccc2c(c1)cc(C(=O)N[C@@H](Cc1ccccc1)C(=O)O)n2C	none
O=C1S/C(=C\c2ccc(N3CCOCC3)o2)C(=O)N1Cc1c(F)cccc1Cl	MrgX1 agonist 56
COc1cc2c(cc1OC)CN(CCC(C)c1ccc(Cl)cc1)CC2 (stereo not drawn)	none
CCNC(=S)Nc1cccc(S(=O)(=O)NC2=NCCC2)c1	none
Cc1cc(C)cc(-n2c(C)cc(/C=C3\C(=N)N4N=C(CC(C)C)SC4=NC3=O)c2C)c1	RGS4 act -7.8
COc1cc2nc(N(CCCN(C)C)C(=O)c3ccc(C(=O)c4ccccc4)cc3)sc2cc1OC	none
COc1ccc(NC(=O)CN2C(=O)/C(=C3\SC(=S)N(C4CCS(=O)(=O)C4)C3=O)c3ccccc32)cc1 (stereo not drawn)	MrgX1 allo act 11
CN(C)CCN(C(=O)c1ccc(S(=O)(=O)N(C)C)cc1)c1nc2cc3c(cc2s1)OCCO3	none
Cc1ccc(NC(=O)c2ccc3c(c2)N(CC(=O)NC(C)C)C(=O)C(C)(C)O3)cc1	none
O=C1NC(=S)N(C(=O)c2ccc(F)cc2)/C1=C/c1ccccc1	MrgX1 antagonist -5.5
Nc1ccccc1NC(=O)CCn1c(=S)[nH]c2ccccc2c1=O	none
CC(C)c1ccccc1NC(=O)COC(=O)c1c2c(nc3ccccc13)CCN(Cc1ccccc1)C2	RGS4 act -8.12
O=C(NCCN1CCOCC1)C(=O)NCC1OCCN1S(=O)(=O)c1ccccc1 (stereo not drawn)	none
CC(C)CC(O)(c1ccccc1)C(CN1CCOCC1)c1ccccc1 (stereo not drawn)	none
CCN1/C(=C/C=C/C=C/C=C/c2sc3ccccc3[n+]2CC)Sc2ccccc21	MrgX1 antagonist -5.1
O=C(CN1CCN(C(=O)c2ccco2)CC1)N1CCc2[nH]c3ccccc3c2C1	MrgX1 antagonist -5.9
Cc1cc(OC(=O)c2cccc(F)c2)c([N+](=O)[O-])c(=O)[nH]1	none
Cn1c(=O)c(=O)n(C)c2cc(N3CCOCC3)c(NS(=O)(=O)c3ccc([N+](=O)[O-])cc3)cc21	MrgX1 allo act 14
CC1=NN(C(=O)COc2cc(C)ccc2C(C)C)C(O)(c2ccccc2)C1 (stereo not drawn)	MrgX1 allo act 8
O=C(OCC(=O)N1CCN(c2ccccc2)CC1)c1ccccc1NCCO	none
CN(C)c1ccc(/C=C(\C#N)C(=O)Nc2nc3c(s2)CCN(Cc2ccccc2)C3)cc1	MrgX1 agonist 50
COc1ccc(N(C)C(=O)c2oc(=O)c3ccccc3c2-c2ccc(C)cc2)c(OC)c1	none
O=S(=O)(c1ccccc1)N1N=C(c2cccs2)CC1c1ccc(F)cc1 (stereo not drawn)	none
CC(=O)Nc1ccc(NC(=O)CCC(=O)Oc2ccc(C)cc2)cc1	none
COc1cc(/C=N/NC(=O)Cc2ccc(Br)cc2)cc(OC)c1O	MrgX1 allo act 7.49
COc1ccccc1OCCOCCOc1ccc(C)cc1[N+](=O)[O-]	MrgX1 antagonist -7
O=C(/C(=C/c1ccccc1)n1cncn1)c1ccc(Cl)cc1Cl	MrgX1 agonist 27
O=C(NCC(=O)N(CCN1CCOCC1)C(C(=O)NC1CCCC1)c1ccccc1)c1cccs1 (stereo not drawn)	none
Clc1ccc(SCc2cc(-c3ccc(Cl)cc3)on2)cc1	RGS4 act -8.03
O=C(O)COc1ccccc1/C=N/NC(=O)CN1CCN(Cc2ccc(Cl)cc2)CC1	none
CCOC(=O)Nc1ccc2c(c1)N(C(=O)CCN(C)C)c1ccccc1S2	RGS4 act -7.01
O=C(O)c1ccc(N=Nc2c(O)[nH]c3cc(Cl)ccc23)cc1	MrgX1 antagonist -5.97
COc1ccccc1N1CCN(Cc2nc(-c3ccc(F)cc3)oc2C)CC1	none
O=C(COc1ccccc1)NNC(=S)NC(=O)c1ccc(Cl)cc1Cl	MrgX1 agonist 98
O=C(Cc1cccs1)NNC(=S)NC(=O)c1ccc(F)c(F)c1	MrgX1 agonist 61.3
COc1ccc(NC(=O)c2sc3ncn(CC(=O)N4CCCCC4)c(=O)c3c2C)cc1OC	none
O=C(/C=C/c1ccc([N+](=O)[O-])cc1)/C=C/c1ccco1	RGS4 block 15.7
CCOc1cc(/C=C2/C(=N)N3C(=NC2=O)SN=C3S(C)(=O)=O)ccc1OS(=O)(=O)c1ccccc1	MrgX1 allo act 26.7
COc1cccc(NC(=O)NNC(=O)CCc2ccc(O)c(O)c2)c1	none
CCOC(=O)c1c(-c2ccco2)csc1NC(=O)COC(=O)c1cnc(C)cn1	none
c1cncc(-c2nc(NCCCn3ccnc3)c3ccccc3n2)c1	RGS4 act -7
C=CCNC(=O)CC(=O)N/N=C/c1cccc(C)c1	MrgX1 antagonist -4.56
COc1cc(C(=O)N/N=C/c2ccc(OC(=O)c3ccccc3Cl)cc2)ccc1O	RGS4 act -10.5
COc1cccc(C2=Nn3c(nnc3-c3ccccc3O)SC2)c1	none
NNC(=O)c1oc2nc(-c3cccs3)cc(-c3ccco3)c2c1N	RGS4 act -9.68
O=C(c1ccccc1)C(Nc1ccccn1)c1ccccc1 (stereo not drawn)	RGS4 act -7.5
COCCNC(=O)CN(Cc1ccc(F)cc1)C(=O)CCC(=O)Nc1nccs1	none
OC1(c2cccs2)CN(c2ccc(Br)cc2)C2=[N+]1CCCS2 (stereo not drawn)	MrgX1 allo act 13, RGS4 act -7.2
O=C(C[n+]1cc(-c2ccc(Cl)cc2)n2c1CCC2)N1c2ccccc2Sc2ccccc21	RGS4 act -7.6
CCO/C([O-])=N/c1sn[n+](C)c1C	MrgX1 antagonist -5.3
CC(C)(C)OC(=O)N1CCN(C(=O)c2cccnc2Cl)CC1	none
